From ChEMBL document CHEMBL1138034, “Structural studies on bioactive compounds. 40.(1) Synthesis and biological properties of fluoro-, methoxyl-, and amino-substituted 3-phenyl-4H-1-benzopyran-4-ones and a comparison of their antitumor activities with the activities of related 2-phenylbenzothiazoles” (J Med Chem, 2006)
Calls of active or inactive are those of the source. The rule behind the calls is not given here.

Legend:
MDA-MB-468 [1] = experiment: Antiproliferative activity against human MDA-MB-468 cell line in presence of 10 nM TBDD; type: functional
Summary of the method: (§1)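 MDA-MB-468 cells, 5 × 10³/well, allowed 24 h to adhere, then co-exposed 72 h to isoflavone (final 0.1 nM–100 µM, n = 8) plus TBDD at final 10 nM (n = 4). Viability measured by MTT (400 µg/mL, 4 h, 37 °C), formazan dissolved in DMSO/glycine pH 10.5, absorbance 550 nm.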

MDA-MB-468 [2] = experiment: Cytotoxicity against human MDA-MB-468 cell line at 3 uM in presence of TBDD; type: functional, cell-based; summary of the method: as §1
HT-29 = experiment: Antiproliferative activity against human HT29 cell line; type: functional
Summary of the method: (§2)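 Cells kept in RPMI 1640 with 2 mM L-glutamine and 10% fetal calf serum, 37 °C, 5% CO₂, passaged twice weekly. 5 × 10³ cells/well allowed 24 h to adhere, then exposed 72 h to compound at final 0.1 nM–100 µM (n = 8). MTT read-out: MTT 400 µg/mL for 4 h at 37 °C, formazan dissolved in DMSO/glycine buffer pH 10.5, absorbance 550 nm; GI50 derived.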

[3] = test system: Panel NCI-60 (60 carcinoma cell lines); experiment: Antiproliferative activity against human NCI60 cell line; type: functional
MCF7 = experiment: Antiproliferative activity against human MCF7 cell line; type: functional; summary of the method: as §2
MDA-MB-468 [4] = experiment: Antiproliferative activity against human MDA-MB-468 cell line; type: functional; summary of the method: as §2
HCT-116 = experiment: Antiproliferative activity against human HCT116 cell line; type: functional; summary of the method: as §2
Cytochrome P450 1A1 = molecular target: T1, Cytochrome P450 1A1 (Homo sapiens, UniProt P04798); experiment: Inhibition of CYP1A1 by EROD assay; type: ADME
T1 sequence (P04798 whole entry): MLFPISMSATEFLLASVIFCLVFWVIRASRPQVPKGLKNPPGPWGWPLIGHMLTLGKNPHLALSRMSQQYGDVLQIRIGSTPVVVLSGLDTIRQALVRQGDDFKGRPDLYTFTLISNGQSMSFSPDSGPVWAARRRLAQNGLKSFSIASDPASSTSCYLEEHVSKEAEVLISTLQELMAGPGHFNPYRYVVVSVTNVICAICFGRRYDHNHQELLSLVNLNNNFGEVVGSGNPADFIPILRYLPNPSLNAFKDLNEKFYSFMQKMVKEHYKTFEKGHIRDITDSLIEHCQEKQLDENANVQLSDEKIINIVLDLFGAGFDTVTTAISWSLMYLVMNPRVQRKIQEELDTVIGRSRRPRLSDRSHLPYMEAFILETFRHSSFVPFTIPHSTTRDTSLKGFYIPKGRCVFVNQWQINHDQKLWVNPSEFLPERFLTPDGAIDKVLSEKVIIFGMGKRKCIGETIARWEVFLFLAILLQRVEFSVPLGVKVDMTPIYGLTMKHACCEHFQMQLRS
Summary of the method: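 EROD fluorometric assay. Recombinant CYP1A1 microsomes (0.1 mg/mL) in 100 mM Tris-HCl pH 7.4 with 50 µM MgCl₂ and 100 µM 7-ethoxyresorufin, with compound at 1, 10 or 100 µM. Preincubated 5 min at 37 °C, started with 500 µM NADPH, run 15 min at 37 °C, stopped with ice-cold acetonitrile. Resorufin read at ex 530/em 585 nm against a standard curve; no-microsome and DMSO controls.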

MDA-MB-435 = experiment: Antiproliferative activity against human MDA-MB-435 cell line expressing ARNT splice variant

Compound | GI50 (MDA-MB-468 [1]) [µM] | Activity (MDA-MB-468 [2]) | GI50 (HT-29) [µM] | GI50 [3] [µM] | GI50 (MCF7) [µM] | GI50 (MDA-MB-468 [4]) [µM] | GI50 (HCT-116) [µM] | IC50 (Cytochrome P450 1A1) [µM] | GI50 (MDA-MB-435) [µM]
COc1ccc(-c2coc3c(F)cccc3c2=O)cc1OC | < 1 | Active | 88 | 50 | 75.5 | 41.9 | 67.8 | – | –
Nc1ccc(-c2coc3ccccc3c2=O)cc1 | – | – | 8.1 | 50 | 64.9 | 6 | 17.3 | – | –
O=c1c(-c2cccc([N+](=O)[O-])c2)coc2ccccc12 | – | – | – | 50 | – | – | – | – | –
COc1ccc(-c2coc3ccccc3c2=O)cc1OC | < 1 | – | > 100 | 50 | 88.1 | 66.5 | > 100 | – | –
O=c1c(-c2ccc(Cl)cc2)coc2ccccc12 | – | – | – | 50 | – | – | – | – | –
Nc1ccc(-c2coc3ccc(F)cc3c2=O)cc1 | – | – | 6.1 | 50 | 8.8 | 4.8 | 8.5 | – | –
Cc1cc(-c2nc3cc(F)ccc3s2)ccc1N | – | – | 63 | – | < 0.0001 | < 0.0001 | 16 | – | –
O=c1c(-c2ccc3c(c2)OCO3)coc2ccc(F)cc12 | 2 | – | – | 50 | 60 | 1.5 | – | – | –
COc1ccc(-c2coc3ccc(F)cc3c2=O)cc1OC | < 1 | – | 88.2 | 50 | 93.1 | 0.9 | 65.3 | < 100 | > 30
Nc1ccc(-c2coc3cc(F)ccc3c2=O)cc1 | – | – | 8.6 | 50 | 7.9 | 6.4 | 7.2 | – | –
COc1ccc(-c2coc3c(F)cc(F)cc3c2=O)cc1OC | – | – | 7.2 | 50 | 46.7 | 6.3 | 8.1 | – | > 30
COc1ccc(-c2coc3cc(F)ccc3c2=O)cc1OC | < 1 | Active | 87 | 50 | 90.6 | 58.9 | 80.2 | < 100 | –
COc1ccc(-c2coc3c(F)c(F)ccc3c2=O)cc1OC | < 1 | – | 31.7 | 50 | 47.2 | 21.6 | 26 | – | –
COc1ccc(-c2coc3cc(F)ccc3c2=O)cc1 | – | – | 17.6 | 50 | 43.8 | 9.9 | 8.5 | – | > 30
O=c1c(-c2ccc(Br)cc2)coc2ccccc12 | – | – | – | 50 | – | – | – | – | –
COc1cccc(-c2coc3ccccc3c2=O)c1 | < 1 | – | 88 | 50 | > 100 | 29 | > 100 | – | –
COc1ccc(-c2coc3cc(F)c(F)cc3c2=O)cc1OC | – | – | 22.6 | 50 | 41.5 | 17.2 | 39.7 | – | > 30
COc1ccc(-c2nc3cc(F)ccc3s2)cc1OC | – | – | 2.6 | – | 0.008 | < 0.0001 | 5.4 | – | –
COc1ccc(-c2coc3ccc(F)cc3c2=O)cc1 | – | – | – | 50 | – | – | – | < 100 | –
